PG9 binder = binders of HIV-1 gp120 antibody PG9, primary screen, biochemical, TR-FRET; HIV-1 gp120 / PG9 antibody interaction; TR-FRET gp120-PG9 antibody binding; inhibition, % at 6.7 µM; 0.43% of 360,000 active; in the data active means inhibition above about 8.5%
MC4R barr agon = MC4R agonists recruiting beta-arrestin, primary screen, cell-based, luminescence, agonist arm of biased-ligand search. Melanocortin receptor 4 (Homo sapiens), P32245. U2OS MC4R beta-arrestin complementation; percent of melanotan II response, DMSO zero. activation, % at 8.9 µM. 0.98% of 360,000 active. AID 540308, 2011;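 active means activation above a per-plate cutoff, the mean activation of sample wells on that plate plus 3 SD, cut at about 8% in these data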
NR1D1 modulator = modulators of Rev-erb alpha DNA binding, primary screen, biochemical, FITC-DNA, fluorescence polarization, uHTS; Rev-erbα–FITC-DNA binding, 90 min; AID 1259318, 2017; activity, % at 10 µM; 0.79% of 370,000 active; Nuclear receptor subfamily 1 group D member 1 (Homo sapiens), P20393;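 active means activity above about 14%, limit read from the data; passing the limit was not always enough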;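 further: 0% = DMSO wells with 35 nM protein and 100% = DMSO wells with 750 nM protein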
NTR1 ag = agonists of human NTR1, primary screen, imaging, U2OS cells, beta-arrestin-GFP, high content | Neurotensin receptor type 1 (Homo sapiens), P30989 | NTR1-U2OS beta-arrestin-GFP spot imaging, agonist mode | activation, % at 20 µM | 0.17% of 330,000 active;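 active means activation at or above 40% of the spot to cytoplasm intensity ratio, with at least 20 cells analyzed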;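 further: 0% = DMSO without peptide and 100% = 100 nM NTR1 peptide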
Target sequence (P30989 whole entry, looked up): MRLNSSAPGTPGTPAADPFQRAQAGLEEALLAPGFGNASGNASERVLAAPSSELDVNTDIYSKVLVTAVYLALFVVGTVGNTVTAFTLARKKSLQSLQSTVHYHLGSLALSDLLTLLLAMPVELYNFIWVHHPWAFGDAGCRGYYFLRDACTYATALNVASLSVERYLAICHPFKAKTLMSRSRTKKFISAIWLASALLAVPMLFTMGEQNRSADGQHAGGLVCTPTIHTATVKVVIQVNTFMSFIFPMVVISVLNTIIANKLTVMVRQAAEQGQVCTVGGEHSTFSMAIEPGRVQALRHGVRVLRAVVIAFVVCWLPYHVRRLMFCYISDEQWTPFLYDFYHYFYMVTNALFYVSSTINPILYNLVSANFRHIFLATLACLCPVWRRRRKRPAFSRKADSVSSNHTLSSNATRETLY
MC4R antag cAMP = MC4R antagonists of cAMP signaling, primary screen, cell-based, TR-FRET, antagonist arm of biased-ligand search; MC4R-expressing cells, MTII-stimulated cAMP, LANCE TR-FRET; inhibition, % at 6.5 µM; 0.48% of 360,000 active; AID 540295, 2011;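 active means inhibition above its plate's cutoff, the mean of tested wells on that plate plus 3 SD, cut at about 29% in these data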;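 further: 0% = Melanotan II alone and 100% = Melanotan II plus saturating MCL0020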
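Material – human MC4R-expressing U2OS cells · Repeats – no replicates · Detection – TR-FRET with Eu-cAMP and labeled anti-cAMP, 671 nm · Times – compound 30 min, challenge 1 h, detection 1 h · Compound – single nominal compound dose of 6.5 µM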
Rev-erbA confirm = modulators of Rev-erb alpha DNA binding, confirmation, biochemical, FITC-DNA, fluorescence polarization, single point; 90 min; 61% of 3,000 active; shares compounds with NR1D1 modulator; activation, % at 25 µM;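 active means activation at or above a set limit, or at least 3 SD above the negative control mean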;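 further: 0% = 35 nM protein with DMSO and 100% = 750 nM protein high control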
RORg counter = modulation of RORgamma DNA binding, dose response, counter-screen for Rev-erb alpha modulator project, biochemical, fluorescence polarization, FITC-DNA | shares compounds with NR1D1 modulator | 8% of 910 active | IC50, µM | purified RORgamma protein-FITC-DNA binding | AID 1259320, 2017;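 active means Compounds whose fitted half-maximal concentration for disrupting protein-DNA binding is below 10 micromolar; the record names Rev-erb in its text, so the target is in doubt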
Numbers without * were called inactive. Most compounds without a hit are left out; they make up all but 2.5% or so of the library.

What do the screens show for `COc1ccc(-c2c(C#N)c(C)nc3c2C(=O)c2ccccc2-3)cc1`?
PG9 binder: -1; MC4R barr agon: 0; NR1D1 modulator: 151*; NTR1 ag: 4; MC4R antag cAMP: 7; Rev-erbA confirm: 122*

Results for CCCN(CCC)S(=O)(=O)c1ccc(C(=O)Nc2nc(-c3ccccc3)c(C(=O)OCC)s2)cc1 ?
PG9 binder: 0; MC4R barr agon: -2; NR1D1 modulator: 33*; NTR1 ag: 4; MC4R antag cAMP: 6; Rev-erbA confirm: 12

How did CCc1cc2cc(C)c(C)cc2nc1SCC(=O)Nc1cc(C)on1 do in these assays?
PG9 binder: -3; MC4R barr agon: 1; NR1D1 modulator: 36*; NTR1 ag: 11; MC4R antag cAMP: 11; Rev-erbA confirm: 2

How did S=C(Nc1ccccc1Cl)OCCN1CCCC12CCC(c1ccccc1)CC2 (stereo not drawn) do in these assays?
NR1D1 modulator: 3

Results for COc1ccc(C(C)=O)cc1CSc1nc2ccccc2c(=O)n1-c1cccc(C)c1 ?
PG9 binder: -1; MC4R barr agon: -1; NR1D1 modulator: 39*; NTR1 ag: 4; MC4R antag cAMP: 9; Rev-erbA confirm: 36*; RORg counter: 9.4*

How did O=C(OCCN1C(=O)c2cccc3c(N4CCOCC4)ccc(c23)C1=O)c1ccc(Cl)cc1Cl do in these assays?
PG9 binder: 1; MC4R barr agon: -2; NR1D1 modulator: 260*; MC4R antag cAMP: -13; Rev-erbA confirm: 206*; RORg counter: 4.5*

How did Cc1nc(N(C)C2CCCCC2)c2nnn(Cc3ccc(F)cc3)c2n1 do in these assays?
PG9 binder: -1; MC4R barr agon: 2; NR1D1 modulator: 31*; MC4R antag cAMP: 13; Rev-erbA confirm: -6

Results for CCn1ncc([C@@H]2C[C@H]3CN(Cc4cccc(Cl)c4)C(=O)[C@]34CCCN24)c1C ?
PG9 binder: -3; MC4R barr agon: -1; NR1D1 modulator: 2; NTR1 ag: -1; MC4R antag cAMP: 3

Results for CC1(C)CC(=O)C=C(c2ccccc2F)C1=O ?
PG9 binder: -2; NR1D1 modulator: -4

What do the screens show for `Cc1cc(NC(=O)CSc2nc(-c3cccs3)nc3ccccc23)no1`?
PG9 binder: 5; MC4R barr agon: 0; NR1D1 modulator: 28*; NTR1 ag: 2; MC4R antag cAMP: -13; Rev-erbA confirm: 19*

How did CCN(c1cccc(C)c1)S(=O)(=O)c1cc2c3c(c1)CCC(=O)N3CCC2 do in these assays?
PG9 binder: -2; MC4R barr agon: 0; NR1D1 modulator: 53*; NTR1 ag: 2; MC4R antag cAMP: 0; Rev-erbA confirm: 62*; RORg counter: >40

How did CN(CCOC(=O)c1cc2ccccc2o1)C1CN(Cc2cn(Cc3ccc([N+](=O)[O-])cc3)nn2)S(=O)(=O)C1 (stereo not drawn) do in these assays?
NR1D1 modulator: 5

Results for O=[N+]([O-])c1ccc(OCC(O)CN(C2CCCCC2)C2CCCCC2)cc1 (stereo not drawn) ?
PG9 binder: -2; MC4R barr agon: -1; NR1D1 modulator: 4; NTR1 ag: -2; MC4R antag cAMP: -6

How did Cc1cccc(NC(=O)CSc2nnc(-c3cccnc3)n2Cc2ccco2)c1C do in these assays?
NR1D1 modulator: 4

What do the screens show for `Cc1ccc2cc(CN(c3ccccc3)S(=O)(=O)c3ccccc3)c(=O)[nH]c2c1`?
PG9 binder: 1; MC4R barr agon: -1; NR1D1 modulator: 31*; NTR1 ag: 2; MC4R antag cAMP: -8; Rev-erbA confirm: 5

How did COC(=O)c1c(-c2cccnc2)csc1NC(=O)c1ccc2c(c1)OCO2 do in these assays?
PG9 binder: -22; MC4R barr agon: 5; NR1D1 modulator: 20*; NTR1 ag: 0; MC4R antag cAMP: 9; Rev-erbA confirm: -8

Results for CCN(CC)C(=O)CN1C(=O)C2CCCCN2C(=O)c2ccccc21 (stereo not drawn) ?
NR1D1 modulator: -5

Results for Cc1ccc(Cc2c(-c3ccc(C#N)cc3)nc3ccc(Br)cn23)cc1 ?
PG9 binder: 6; MC4R barr agon: 1; NR1D1 modulator: 29*; MC4R antag cAMP: -5; Rev-erbA confirm: 6

How did Cc1ccc2c(c1)c(/C=C/c1cc[n+](C)cc1)c(C)n2C do in these assays?
PG9 binder: -31; MC4R barr agon: 1; NR1D1 modulator: 280*; NTR1 ag: -4; MC4R antag cAMP: -31; Rev-erbA confirm: 224*; RORg counter: inactive

How did COc1ccc2cc(C#N)c(Nc3cccc(F)c3)nc2c1 do in these assays?
PG9 binder: 1; MC4R barr agon: 0; NR1D1 modulator: 55*; NTR1 ag: 6; MC4R antag cAMP: 18; Rev-erbA confirm: 42*; RORg counter: >40

Results for Cc1ccc(Sc2cnc3ccccc3n2)cc1 ?
PG9 binder: 6; MC4R barr agon: 6; NR1D1 modulator: 40*; NTR1 ag: -1; MC4R antag cAMP: 5; Rev-erbA confirm: 33*; RORg counter: >40

How did O=C(O)Cc1cn(-c2ccccc2)nc1-c1ccccc1 do in these assays?
PG9 binder: -2; MC4R barr agon: -1; NR1D1 modulator: -1; NTR1 ag: 1; MC4R antag cAMP: 3

How did CCN(CC)c1ccc(/C=C(\C#N)C(N)=O)cc1 do in these assays?
PG9 binder: -7; MC4R barr agon: -3; NR1D1 modulator: 9; MC4R antag cAMP: -11

Results for N#Cc1ccc(-c2ccccc2)nc1SCC(=O)c1cccc(Cl)c1 ?
PG9 binder: 0; MC4R barr agon: 1; NR1D1 modulator: 38*; NTR1 ag: -3; MC4R antag cAMP: -4; Rev-erbA confirm: 18*

What do the screens show for `COC(=O)c1sc(NC(=O)C(C)C)c(C(=O)OC)c1C`?
PG9 binder: 1; MC4R barr agon: -1; NR1D1 modulator: 22*; NTR1 ag: -2; MC4R antag cAMP: 7; Rev-erbA confirm: 5

How did COC(=O)C1=C(C)N(Cc2ccc(C(F)(F)F)cc2)C(=NCc2ccc(C(F)(F)F)cc2)NC1c1cccc(F)c1 (stereo not drawn) do in these assays?
PG9 binder: 0; NR1D1 modulator: 2

What do the screens show for `Cc1ccc(-c2cc(C(=O)NN=Cc3c(O)ccc4ccccc34)[nH]n2)cc1C`?
NR1D1 modulator: 22*; Rev-erbA confirm: 16*
